Experimental data taken from ChEMBL document CHEMBL2016441, “Discovery and structural development of small molecules that enhance transport activity of bile salt export pump mutant associated with progressive familial intrahepatic cholestasis type 2” (Bioorg Med Chem, 2012).

Legend:
Bile salt export pump [1] = biological target: T1, Bile salt export pump (Homo sapiens, UniProt O95342, E297G); assay: (§1) Restoration of human BSEP E297G mutant trafficking to cell membrane in MDCK2 cells co-expressing NTCP assessed as increase in [3H]taurocholate transport measuring apparent efflux clearance across the apical membrane at 1 mM preincubated for 24 hrs prior incubation with [3H]taurocholate measured after 2 hrs by transcellular transport assay relative to control; assay type: cell-based; conditions: mdck2, 2 h, 1000 µM
Procedure, shortened: (§2)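 MDCK II cells grown 2 days on Transwell inserts, then infected with E297G BSEP or GFP adenovirus (50 MOI). Compounds added 24 h later for 24 h. [3H]TC added basally. PS_apical is the steady-state transcellular rate over 2 h divided by the cellular [3H]TC concentration at 2 h. Mean ± SE of triplicates.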

Bile salt export pump [2] = biological target: T1, Bile salt export pump; assay: Restoration of human BSEP E297G mutant trafficking to cell membrane in MDCK2 cells co-expressing NTCP assessed as accumulation of [3H]taurocholate at 10 uM preincubated for 24 hrs prior incubation with [3H]taurocholate measured after 2 hrs by liquid scintillation counting; assay type: cell membranes; conditions: mdck2, 2 h
Procedure, shortened: (§3)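 Human WT or E297G BSEP delivered by recombinant adenovirus (50 MOI) into MDCK II cells on 24-well plates, 1 day after seeding. GFP adenovirus serves as control. Compounds added 24 h post-infection for 24 h. Cells washed with Krebs–Henseleit buffer pH 7.4, then incubated with [3H]TC for 2 h and washed with ice-cold buffer. Lysed in 2 N HCl, neutralized with NaOH, counted by scintillation. Read-out is the BSEP/GFP accumulation ratio.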

Bile salt export pump [3] = biological target: T1, Bile salt export pump; assay: Restoration of human BSEP E297G mutant trafficking to cell membrane in MDCK2 cells co-expressing NTCP assessed as decrease in [3H]taurocholate accumulation preincubated for 24 hrs prior incubation with [3H]taurocholate measured after 2 hrs by liquid scintillation counting; assay type: cell membranes; conditions: mdck2, 2 h; procedure, shortened: as §3
Bile salt export pump [4] = biological target: T1, Bile salt export pump; assay: as §1, with “10 uM” for “1 mM”; assay type: cell-based; conditions: mdck2, 2 h; procedure, shortened: as §2
Bile salt export pump [5] = biological target: T1, Bile salt export pump; assay: Restoration of human BSEP E297G mutant trafficking to cell membrane in MDCK2 cells co-expressing NTCP assessed as accumulation of [3H]taurocholate at 100 uM preincubated for 24 hrs prior incubation with [3H]taurocholate measured after 2 hrs by liquid scintillation counting; assay type: cell membranes; conditions: mdck2, 2 h
Bile salt export pump [6] = biological target: Bile salt export pump (Homo sapiens, UniProt O95342); assay: Restoration of wild type human BSEP trafficking to cell membrane in MDCK2 cells co-expressing NTCP assessed as decrease in [3H]taurocholate accumulation at 10 to 100 uM preincubated for 24 hrs prior incubation with [3H]taurocholate measured after 2 hrs by liquid scintillation counting; assay type: cell membranes; conditions: mdck2, 2 h; procedure, shortened: as §3
Sequence of Bile salt export pump (Homo sapiens, UniProt O95342) (O95342 whole entry): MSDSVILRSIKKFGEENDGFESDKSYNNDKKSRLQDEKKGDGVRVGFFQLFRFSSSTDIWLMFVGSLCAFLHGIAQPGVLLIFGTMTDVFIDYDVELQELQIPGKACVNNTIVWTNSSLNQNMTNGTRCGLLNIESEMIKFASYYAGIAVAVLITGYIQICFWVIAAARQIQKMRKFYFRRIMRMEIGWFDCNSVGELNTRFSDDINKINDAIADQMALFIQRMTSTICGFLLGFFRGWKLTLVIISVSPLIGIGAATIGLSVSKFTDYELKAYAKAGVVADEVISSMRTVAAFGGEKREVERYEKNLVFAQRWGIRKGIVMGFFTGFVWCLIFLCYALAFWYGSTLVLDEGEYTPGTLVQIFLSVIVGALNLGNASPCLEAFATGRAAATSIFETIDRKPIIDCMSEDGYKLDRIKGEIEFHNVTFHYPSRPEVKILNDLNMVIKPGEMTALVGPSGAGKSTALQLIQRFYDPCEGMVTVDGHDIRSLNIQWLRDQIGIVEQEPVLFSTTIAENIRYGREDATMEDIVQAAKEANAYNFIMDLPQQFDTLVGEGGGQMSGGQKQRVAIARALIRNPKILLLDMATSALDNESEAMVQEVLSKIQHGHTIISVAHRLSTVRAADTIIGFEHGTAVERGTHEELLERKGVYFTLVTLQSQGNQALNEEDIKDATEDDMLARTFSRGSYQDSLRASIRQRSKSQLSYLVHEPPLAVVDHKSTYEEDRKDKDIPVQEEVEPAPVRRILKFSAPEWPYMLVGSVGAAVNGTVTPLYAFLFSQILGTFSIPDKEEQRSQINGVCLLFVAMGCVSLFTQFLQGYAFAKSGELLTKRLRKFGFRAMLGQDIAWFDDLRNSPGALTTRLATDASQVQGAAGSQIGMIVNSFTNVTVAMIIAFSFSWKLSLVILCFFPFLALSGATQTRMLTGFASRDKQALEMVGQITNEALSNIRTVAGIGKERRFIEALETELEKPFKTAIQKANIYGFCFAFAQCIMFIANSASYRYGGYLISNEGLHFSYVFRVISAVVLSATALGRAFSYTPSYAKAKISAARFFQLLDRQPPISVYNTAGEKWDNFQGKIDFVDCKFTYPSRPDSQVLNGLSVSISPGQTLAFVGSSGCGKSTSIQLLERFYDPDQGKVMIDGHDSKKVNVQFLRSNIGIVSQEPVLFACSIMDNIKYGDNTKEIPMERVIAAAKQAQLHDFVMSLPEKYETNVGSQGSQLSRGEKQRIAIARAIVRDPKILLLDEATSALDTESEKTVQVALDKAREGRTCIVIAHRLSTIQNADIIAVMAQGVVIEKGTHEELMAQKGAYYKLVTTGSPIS

T1 sequence (O95342 whole entry E297G): as the sequence (O95342 whole entry) above, with E297G counted along it

Row | Compound | Activity (Bile salt export pump [2]) [%] | also measured
1 | O=C(O)CCCc1ccccc1 | – | fold change (FC) (Bile salt export pump [1]): 3
2 | CCCCN(C(=O)c1ccc(OCc2c(-c3c(Cl)cccc3Cl)noc2C(C)C)cc1Cl)c1cccc(C(=O)O)c1 | 49 | –
3 | CC(C)c1onc(-c2c(Cl)cccc2Cl)c1COc1ccc(C(=O)N(c2cccc(C(=O)O)c2)c2cccc3ccccc23)c(Cl)c1 | 59 | –
4 | CC(C)c1onc(-c2c(Cl)cccc2Cl)c1COc1ccc(C(=O)N(c2cccc(C(=O)O)c2)c2ccc3ccccc3c2)c(Cl)c1 | 70 | –
5 | CC(C)c1onc(-c2ccccc2)c1COc1ccc(C(=O)N(Cc2ccccc2)c2cccc(C(=O)O)c2)c(Cl)c1 | 64 | –
6 | CC(C)c1onc(-c2c(Cl)cccc2Cl)c1COc1ccc(C(=O)N(Cc2ccccc2)c2cccc(C(=O)O)c2)cc1 | 85 | –
7 | Cc1cccc(C)c1-c1noc(C(C)C)c1COc1ccc(C(=O)N(Cc2ccccc2)c2cccc(C(=O)O)c2)c(Cl)c1 | 93 | –
8 | CC(C)c1onc(-c2c(Cl)cccc2Cl)c1COc1ccc(C(=O)N(Cc2ccccc2)c2ccccc2C(=O)O)c(Cl)c1 | 80 | –
9 | CC(C)c1onc(-c2c(Cl)cccc2Cl)c1COc1ccc(C(=O)N(Cc2ccccc2)c2ccc(C(=O)O)cc2)c(Cl)c1 | 35 | –
10 | COC(=O)c1cccc(N(Cc2ccccc2)C(=O)c2ccc(OCc3c(-c4c(Cl)cccc4Cl)noc3C(C)C)cc2Cl)c1 | 93 | –
11 | CC(C)c1onc(-c2c(Cl)cccc2Cl)c1COc1ccc(/C=C/c2cccc(C(=O)O)c2)c(Cl)c1 | 33 | Activity (Bile salt export pump [3]): Dose-dependent effect
12 | CC(C)c1onc(-c2c(Cl)cccc2Cl)c1COc1ccc(C(=O)Nc2cccc(C(=O)O)c2)c(Cl)c1 | 111 | –
13 | CC(C)c1onc(-c2c(Cl)cccc2Cl)c1COc1ccc(C(=O)N(Cc2ccccc2)c2cccc(C(=O)O)c2)c(Cl)c1 | 31 | Activity (Bile salt export pump [3]): Dose-dependent effect; fold change (FC) (Bile salt export pump [4]): 7
14 | CC(C)c1onc(-c2c(Cl)cccc2Cl)c1COc1ccc(C(=O)N(CCc2ccccc2)c2cccc(C(=O)O)c2)c(Cl)c1 | 53 | –
15 | CC(C)c1onc(-c2c(Cl)cccc2Cl)c1COc1ccc(C(=O)N(C)c2cccc(C(=O)O)c2)c(Cl)c1 | 66 | –
16 | C[C@H](CCC(=O)O)[C@H]1CC[C@H]2[C@@H]3[C@H](O)C[C@@H]4C[C@H](O)CC[C@]4(C)[C@H]3CC[C@]12C [CHENODIOL] | 50 | Activity (Bile salt export pump [5]): 46%
17 | C[C@H](CCC(=O)O)[C@H]1CC[C@H]2[C@@H]3[C@H](O)C[C@@H]4C[C@H](O)CC[C@]4(C)[C@H]3C[C@H](O)[C@]12C [CHOLIC ACID] | 73 | Activity (Bile salt export pump [5]): 40%; Activity (Bile salt export pump [6]): Active
18 | C[C@H](CCC(=O)O)[C@H]1CC[C@H]2[C@@H]3CC[C@@H]4C[C@H](O)CC[C@]4(C)[C@H]3C[C@H](O)[C@]12C [DEOXYCHOLIC ACID] | – | Activity (Bile salt export pump [5]): 65%
19 | C[C@H](CCC(=O)NCC(=O)O)[C@H]1CC[C@H]2[C@@H]3[C@H](O)C[C@@H]4C[C@H](O)CC[C@]4(C)[C@H]3C[C@H](O)[C@]12C [GLYCOCHOLIC ACID] | – | Activity (Bile salt export pump [5]): 108%
20 | C[C@H](CCC(=O)O)[C@H]1CC[C@H]2[C@@H]3[C@@H](O)C[C@@H]4C[C@H](O)CC[C@]4(C)[C@H]3CC[C@]12C [URSODIOL] | 76 | Activity (Bile salt export pump [5]): 43%
